The values below come from ChEMBL document CHEMBL1131023, “Identification of a dihydropyridine as a potent alpha1a adrenoceptor-selective antagonist that inhibits phenylephrine-induced contraction of the human prostate” (J Med Chem, 1998).

For test [1], the target named is T1, Alpha-1D adrenergic receptor (Homo sapiens, UniProt P25100).
T1 sequence (P25100 whole entry): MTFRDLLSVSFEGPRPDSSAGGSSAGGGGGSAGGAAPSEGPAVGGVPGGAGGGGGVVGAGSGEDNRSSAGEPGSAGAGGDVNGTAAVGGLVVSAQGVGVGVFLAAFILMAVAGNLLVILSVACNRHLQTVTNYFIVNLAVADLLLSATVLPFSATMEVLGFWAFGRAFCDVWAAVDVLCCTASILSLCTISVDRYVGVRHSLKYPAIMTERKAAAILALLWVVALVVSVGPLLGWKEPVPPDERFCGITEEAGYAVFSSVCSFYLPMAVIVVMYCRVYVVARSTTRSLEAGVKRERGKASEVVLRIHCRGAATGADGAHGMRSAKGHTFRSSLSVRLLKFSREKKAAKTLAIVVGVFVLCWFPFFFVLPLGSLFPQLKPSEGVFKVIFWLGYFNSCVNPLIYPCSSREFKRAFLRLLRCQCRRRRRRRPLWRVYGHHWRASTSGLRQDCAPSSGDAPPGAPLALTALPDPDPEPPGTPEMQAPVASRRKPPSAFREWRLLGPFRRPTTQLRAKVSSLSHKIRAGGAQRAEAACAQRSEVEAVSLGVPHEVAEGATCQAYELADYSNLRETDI
Nature of the test: Binding affinity determined by displacement of [3H]prazosin from alpha-1D adrenergic receptor. Summed up: (§1)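 Radioligand displacement binding at the cloned receptor, incubated for 30 min.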
Background: In a radioligand displacement assay an active substance lowers the binding of a labelled ligand.

Test [2] addresses T2, Alpha-2A adrenergic receptor (Homo sapiens, UniProt P08913).
T2 sequence (P08913 whole entry): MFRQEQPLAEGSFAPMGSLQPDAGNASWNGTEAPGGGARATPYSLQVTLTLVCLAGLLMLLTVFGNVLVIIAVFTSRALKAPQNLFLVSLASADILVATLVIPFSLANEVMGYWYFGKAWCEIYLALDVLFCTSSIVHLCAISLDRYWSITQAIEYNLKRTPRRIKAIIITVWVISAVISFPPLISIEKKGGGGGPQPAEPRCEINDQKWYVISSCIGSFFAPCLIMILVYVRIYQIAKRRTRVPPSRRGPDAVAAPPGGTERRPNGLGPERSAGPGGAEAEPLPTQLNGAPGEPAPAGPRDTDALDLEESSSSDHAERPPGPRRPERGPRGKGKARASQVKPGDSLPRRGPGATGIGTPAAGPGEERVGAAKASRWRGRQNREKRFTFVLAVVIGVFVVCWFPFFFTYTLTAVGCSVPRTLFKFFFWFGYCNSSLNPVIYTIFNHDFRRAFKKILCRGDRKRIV
The experiment in a line: Binding affinity determined by displacement of [3H]rauwolscine from alpha-2A adrenergic receptor. Summed up:
as §1

The target in test [3] is T3, Alpha-1A adrenergic receptor (Homo sapiens, UniProt P35348).
T3 sequence (P35348 whole entry): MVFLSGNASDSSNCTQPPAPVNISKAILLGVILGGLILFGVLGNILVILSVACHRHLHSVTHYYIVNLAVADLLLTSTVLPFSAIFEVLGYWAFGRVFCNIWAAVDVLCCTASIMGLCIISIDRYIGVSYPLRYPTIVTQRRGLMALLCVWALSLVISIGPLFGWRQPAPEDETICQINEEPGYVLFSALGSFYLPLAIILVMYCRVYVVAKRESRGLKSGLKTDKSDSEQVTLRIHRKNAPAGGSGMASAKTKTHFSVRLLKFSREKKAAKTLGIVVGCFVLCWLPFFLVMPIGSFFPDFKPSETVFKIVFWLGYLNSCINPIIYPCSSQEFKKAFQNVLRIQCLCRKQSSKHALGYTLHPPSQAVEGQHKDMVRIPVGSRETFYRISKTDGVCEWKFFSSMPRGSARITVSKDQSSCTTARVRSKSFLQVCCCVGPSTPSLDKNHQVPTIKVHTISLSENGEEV
The experiment in a line: Binding affinity determined by displacement of [3H]prazosin from alpha-1A adrenergic receptor.

Test [4] has as its target T4, Alpha-2B adrenergic receptor (Homo sapiens, UniProt P18089).
T4 sequence (P18089 whole entry): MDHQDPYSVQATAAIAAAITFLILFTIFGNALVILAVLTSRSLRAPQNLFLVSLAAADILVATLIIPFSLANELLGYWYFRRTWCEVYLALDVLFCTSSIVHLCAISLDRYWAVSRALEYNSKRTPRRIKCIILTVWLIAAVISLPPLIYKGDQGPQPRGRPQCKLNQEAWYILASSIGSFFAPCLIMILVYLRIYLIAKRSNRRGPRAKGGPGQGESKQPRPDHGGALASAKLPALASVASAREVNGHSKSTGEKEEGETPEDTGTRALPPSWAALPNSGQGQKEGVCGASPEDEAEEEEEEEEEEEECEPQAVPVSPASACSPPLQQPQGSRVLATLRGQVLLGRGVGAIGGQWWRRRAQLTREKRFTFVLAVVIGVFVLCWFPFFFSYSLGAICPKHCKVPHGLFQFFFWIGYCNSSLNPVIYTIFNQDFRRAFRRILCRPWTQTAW
Nature of the test: Binding affinity determined by displacement of [3H]rauwolscine from alpha-2B adrenergic receptor.

Test [5] addresses T5, Alpha-1B adrenergic receptor (Homo sapiens, UniProt P35368).
T5 sequence (P35368 whole entry): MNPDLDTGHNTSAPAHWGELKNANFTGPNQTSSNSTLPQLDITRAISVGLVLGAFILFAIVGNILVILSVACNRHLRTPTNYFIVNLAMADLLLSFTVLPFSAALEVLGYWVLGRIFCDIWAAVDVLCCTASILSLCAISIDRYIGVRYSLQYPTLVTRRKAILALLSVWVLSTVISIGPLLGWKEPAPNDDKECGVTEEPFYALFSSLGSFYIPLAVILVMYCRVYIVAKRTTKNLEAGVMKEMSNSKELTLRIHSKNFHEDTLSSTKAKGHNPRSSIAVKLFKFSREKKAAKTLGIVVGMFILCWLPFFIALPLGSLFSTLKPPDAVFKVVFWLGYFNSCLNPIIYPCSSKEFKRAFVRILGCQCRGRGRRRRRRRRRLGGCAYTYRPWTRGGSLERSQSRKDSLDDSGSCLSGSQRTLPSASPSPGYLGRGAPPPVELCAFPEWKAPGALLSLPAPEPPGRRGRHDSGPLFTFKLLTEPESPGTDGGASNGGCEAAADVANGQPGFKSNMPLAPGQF
The experiment in a line: Binding affinity determined by displacement of [3H]prazosin from alpha-1B adrenergic receptor.

Test [6] has as its target T6, Alpha-2C adrenergic receptor (Homo sapiens, UniProt P18825).
T6 sequence (P18825 whole entry): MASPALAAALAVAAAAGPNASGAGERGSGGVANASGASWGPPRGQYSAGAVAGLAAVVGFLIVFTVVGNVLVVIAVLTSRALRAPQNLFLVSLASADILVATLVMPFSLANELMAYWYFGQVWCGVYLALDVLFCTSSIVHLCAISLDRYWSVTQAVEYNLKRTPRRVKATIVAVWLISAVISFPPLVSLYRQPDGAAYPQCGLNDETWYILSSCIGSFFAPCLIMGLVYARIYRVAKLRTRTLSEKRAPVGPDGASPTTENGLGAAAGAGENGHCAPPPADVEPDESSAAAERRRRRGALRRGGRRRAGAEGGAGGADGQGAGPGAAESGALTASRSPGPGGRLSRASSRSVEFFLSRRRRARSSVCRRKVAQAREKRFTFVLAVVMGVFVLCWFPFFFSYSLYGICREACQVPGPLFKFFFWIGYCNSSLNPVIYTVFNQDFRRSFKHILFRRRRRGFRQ
Nature of the test: Binding affinity assayed by displacement of [3H]rauwolscine from human alpha-2C adrenergic receptor. The method, boiled down:
as §1

Test [7] deals with Voltage-gated L-type calcium channel (Rattus norvegicus, UniProt P22002+Q02485+P27732). Nature of the test: Binding affinity at the L-type [Ca2+] channel from rat brain homogenate by [3H]nitrendipine displacement. Format: tissue-based.

As usually defined, the Ki is the dissociation constant of the complex between target and ligand, obtained from inhibition or displacement. A high value points to a looser hold on the target. Consider `CO/C(O)=C1\C(C)=NC(C)=C(C(=O)NCCCN2CCC(c3ccccc3)(c3ccccc3)CC2)C1c1ccc2ccccc2c1` (stereo not given), for which the Ki in test [1] was 741 nM; in test [2], 1580 nM; in test [3] it was 36.3 nM; in test [4], 891 nM; in test [5] it was 138 nM; in test [6] it was 631 nM. The “Log Ki” value in test [7] is reported as -6.43.
On to `CO/C(O)=C1\C(C)=NC(C)=C(C(=O)NCCCN2CCC(c3ccccc3)(c3ccccc3)CC2)C1c1ccc(C)cc1` (stereo not given), for which the inhibition constant (Ki) is 316 nM in test [1]; 1290 nM in test [2]; 1.38 nM in test [3]; 912 nM in test [4]; 269 nM in test [5]; 417 nM in test [6]. In test [7], the “Log Ki” value is on record as under -6.
For the compound `CNC(=O)C1=C(C)NC(C)=C(C(=O)NCCCN2CCC(c3ccccc3)(c3ccccc3)CC2)C1c1ccc([N+](=O)[O-])cc1` (stereo not given), the Ki in test [1] was 759 nM; in test [3] it was 4.47 nM; in test [4] it was 933 nM; in test [5], 490 nM. The “Log Ki” value in test [7] was under -6.
Consider `CO/C(O)=C1\C(C)=NC(C)=C(C(=O)NCCCN2CCC(c3ccccc3)(c3ccccc3)CC2)C1c1ccc(Cl)cc1` (stereo not given), for which the Ki in test [1] was 447 nM; in test [2], 2140 nM; in test [3], 1.78 nM; in test [4], 2290 nM; in test [5], 123 nM; in test [6], 1000 nM. In addition, the “Log Ki” value in test [7] was under -6.
With `CO/C(O)=C1\C(C)=NC(C)=C(C(=O)NCCCN2CCC(c3ccccc3)(c3ccccc3)CC2)C1c1ccc(OC)cc1` (stereo not given), the inhibition constant Ki in test [1] was 490 nM; in test [2], 2190 nM; in test [3], 7.08 nM; in test [4] it was 1510 nM; in test [5], 204 nM; in test [6] it was 1150 nM. In test [7], the “Log Ki” value is listed as under -6.
As to `CO/C(O)=C1\C(C)=NC(C)=C(C(=O)NCCCN2CCC(c3ccccc3)CC2)C1c1ccc(Cl)c([N+](=O)[O-])c1` (stereo not given), the inhibitory constant (Ki) in test [1] is 126 nM; in test [2], 110 nM; in test [3] it was 0.525 nM; in test [4], 91.2 nM; in test [5], 41.7 nM; in test [6] it was 47.9 nM. Further, the “Log Ki” value in test [7] is on record as under -6.
As to `CO/C(O)=C1\C(C)=NC(C)=C(C(=O)N(C)CCCN2CCC(c3ccccc3)(c3ccccc3)CC2)C1c1ccc([N+](=O)[O-])cc1` (stereo not given), the inhibition constant (Ki) is 501 nM in test [1]; 676 nM in test [2]; 20.4 nM in test [3]; 490 nM in test [4]; 240 nM in test [5]; 245 nM in test [6]. In addition, the “Log Ki” value in test [7] is under -6.
With `CO/C(O)=C1\C(C)=NC(C)=C(C(=O)NCCCN2CCC(c3ccccc3)(c3ccccc3)CC2)C1c1ccc2c(c1)OCO2` (stereo not given), the Ki in test [1] was 302 nM; in test [2] it was 1120 nM; in test [3] it was 1.12 nM; in test [4], 871 nM; in test [5], 224 nM; in test [6], 575 nM. Also, in test [7], the “Log Ki” value is under -6.
`CC1=C(C(=O)NCCCN2CCC(c3ccccc3)(c3ccccc3)CC2)C(c2ccc([N+](=O)[O-])cc2)C(C(=O)N(C)C)=C(C)N1` (stereo not given): the “Log Ki” value in test [7] is on record as under -6.
As for `CCC1=C(C(N)=O)C(c2ccc([N+](=O)[O-])cc2)C(C(=O)NCCCN2CCC(c3ccccc3)(c3ccccc3)CC2)=C(CC)N1` (stereo not given), the inhibition constant (Ki) in test [2] was 355 nM.
`CNC(=O)C1=C(C)NC(C)=C(C(=O)NCCCN2CCC(c3ccccc3)(c3ccccc3)CC2)C1c1ccc2c(c1)OCO2` (stereo not given): the Ki is 2090 nM in test [2]; 16.2 nM in test [3]; 575 nM in test [4]; 1780 nM in test [5]; 1020 nM in test [6].
As to `CC(C)C1=C(C(N)=O)C(c2ccc([N+](=O)[O-])cc2)C(C(=O)NCCCN2CCC(c3ccccc3)(c3ccccc3)CC2)=C(C(C)C)N1` (stereo not given), the values for the inhibition constant Ki in test [1] and in test [3] were 347 nM and 53.7 nM, respectively.
`CC1=C(C(N)=O)C(c2ccc([N+](=O)[O-])cc2)C(C(=O)NCCCN2CCC(c3ccccc3)(c3ccccc3)CC2)=C(C)N1` (single isomer, unassigned; (-)): the inhibitory constant (Ki) in test [1] was 224 nM; in test [4], 282 nM.
In the same order, the values of `CC1=C(C(N)=O)C(c2ccc([N+](=O)[O-])cc2)C(C(=O)NCCCN2CCC(c3ccccc3)(c3ccccc3)CC2)=C(C)N1` (single isomer, unassigned; (+)) are 398 nM and 407 nM.
As to `CC1=C(C(=O)O)C(c2ccc3c(c2)OCO3)C(C(=O)NCCCN2CCC(c3ccccc3)(c3ccccc3)CC2)=C(C)N1` (stereo not given), the inhibition constant Ki was 1740 nM in test [1]; 1170 nM in test [2]; 316 nM in test [3]; 200 nM in test [4]; 977 nM in test [5]; 776 nM in test [6].
For `CC1=C(C(N)=O)C(c2ccc([N+](=O)[O-])cc2)C(C(=O)NCCCN2CCC(c3ccccc3)(c3ccccc3)CC2)=C(C)N1` (stereo in doubt; 19), the “Log Ki” value in test [7] was under -6.
Same read-out and setting: to `CC(=O)C1=C(C)NC(C)=C(C(=O)NCCCN2CCC(c3ccccc3)(c3ccccc3)CC2)C1c1ccc([N+](=O)[O-])cc1` (stereo not given) belongs under -6.
